Measurements: ChEMBL document CHEMBL1156483, “A directed approach for engineering conditional protein stability using biologically silent small molecules” (J Biol Chem, 2007)
Active and inactive are the calls of the source. No cut-off for these calls is given here.

How the values were obtained:
[1] = Displacement of fluorescein-SLF from FKBP12 F36V mutant by fluorescence polarization assay
NIH3T3 [2] = experiment: (§1) Stability of FKBP12 V2A mutant-YFP fusion protein expressed in NIH3T3 cells after 24 hrs by flow cytometry; format: cell-based
Procedure, shortened: (§2)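 Retrovirally transduced NIH3T3 cells stably expressing V2A-YFP, plated at 1 × 10^5 cells/well and dosed with 3-fold dilutions (10 µM to 1 nM, or 10 µM to 300 nM) for 24 h. Cells trypsinized, resuspended in PBS, YFP read by flow cytometry (10,000 events). Average MFI ±SEM relative to F36V protein; EC50 from dose curve.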

NIH3T3 [3] = experiment: Prevention of proteasome mediated degradation of FKBP12-YFP fusion protein expressed in mouse NIH3T3 cells at 10 uM
NIH3T3 [4] = experiment: Stability of FKBP12 V4A/17V mutant-N terminus of YFP fusion protein expressed in NIH3T3 cells assessed as mean fluorescence intensity at 1 uM after 24 hrs by flow cytometry relative to FKBP12 F36V mutant; format: cell-based
Procedure, shortened: (§3)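 FKBP mutants (all carrying F36V) fused to the N- or C-terminus of YFP and stably transduced into NIH3T3 cells by MMLV retrovirus (clonally mixed populations). Cells split, mock-treated or given 1 µM for 24 h. YFP read by flow cytometry, 10,000 events. MFI normalized to parent F36V-YFP cells given 1 µM; mean of three experiments ±SEM.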

NIH3T3 [5] = experiment: Effect on 4930422M22Rik mRNA level in mouse NIH3T3 cells at 10 nM after 24 hrs by microarray analysis relative to control; format: functional
Procedure, shortened: (§4)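 NIH3T3 cells, in triplicate, mock-treated or treated with 10 nM, 100 nM or 1 µM for 24 h. Total RNA hybridized to MEEBO oligonucleotide arrays. Differentially expressed genes identified by unpaired two-class SAM against mock-treated samples, FDR ≤27.5%. Fold change reported.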

NIH3T3 [6] = experiment: Stability of FKBP12 V2A/17V mutant-N terminus of YFP fusion protein expressed in NIH3T3 cells assessed as mean fluorescence intensity at 1 uM after 24 hrs by flow cytometry relative to FKBP12 F36V mutant; format: cell-based; procedure, shortened: as §3
NIH3T3 [7] = experiment: Stability of FKBP12 17V mutant-N terminus of YFP fusion protein expressed in NIH3T3 cells assessed as mean fluorescence intensity at 1 uM after 24 hrs by flow cytometry relative to FKBP12 F36V mutant; format: cell-based; procedure, shortened: as §3
NIH3T3 [8] = experiment: Stability of FKBP12 F36V mutant-C terminus of YFP fusion protein expressed in NIH3T3 cells assessed as mean fluorescence intensity at 1 uM after 24 hrs by flow cytometry; format: cell-based; procedure, shortened: as §3
NIH3T3 [9] = experiment: Stability of FKBP12 V2A mutant-N terminus of YFP fusion protein expressed in NIH3T3 cells assessed as mean fluorescence intensity at 1 uM after 24 hrs by flow cytometry relative to FKBP12 F36V mutant; format: cell-based; procedure, shortened: as §3
NIH3T3 [10] = experiment: Stability of FKBP12 V2A mutant-C terminus of YFP fusion protein expressed in NIH3T3 cells assessed as mean fluorescence intensity at 1 uM after 24 hrs by flow cytometry; format: cell-based; procedure, shortened: as §3
[11] = Displacement of fluorescein-SLF from FKBP12 L50A mutant-GST fusion protein by fluorescence polarization assay
NIH3T3 [12] = experiment: Stability of FKBP12 L50A mutant-C terminus of YFP fusion protein expressed in NIH3T3 cells assessed as mean fluorescence intensity at 1 uM after 24 hrs by flow cytometry; format: cell-based; procedure, shortened: as §3
[13] = Displacement of fluorescein-SLF from FKBP12 F36V mutant-GST fusion protein by fluorescence polarization assay
NIH3T3 [14] = experiment: Effect on Shkbp1 mRNA level in mouse NIH3T3 cells at 10 nM after 24 hrs by microarray analysis relative to control; format: functional; procedure, shortened: as §4
NIH3T3 [15] = experiment: Effect on A430110N23 mRNA level in mouse NIH3T3 cells at 10 nM after 24 hrs by microarray analysis relative to control; format: functional; procedure, shortened: as §4
NIH3T3 [16] = experiment: Stability of FKBP12 V2A mutant-N terminus of YFP fusion protein expressed in NIH3T3 cells assessed as mean fluorescence intensity at 1 uM after 24 hrs by flow cytometry; format: cell-based; procedure, shortened: as §3
NIH3T3 [17] = experiment: Stability of FKBP12 V2A mutant-firefly luciferase fusion protein expressed in NIH3T3 cells assessed as rescue of luminescence at 1 or 10 uM after 24 hrs by dual luciferase reporter assay; format: cell-based
NIH3T3 [18] = experiment: Stability of FKBP12 L106A mutant-C terminus of YFP fusion protein expressed in NIH3T3 cells assessed as mean fluorescence intensity at 1 uM after 24 hrs by flow cytometry; format: cell-based; procedure, shortened: as §3
NIH3T3 [19] = experiment: Stability of FKBP12 F36V mutant-N terminus of YFP fusion protein expressed in NIH3T3 cells assessed as mean fluorescence intensity at 1 uM after 24 hrs by flow cytometry; format: cell-based; procedure, shortened: as §3
[20] = as §1; format: cell-based; procedure, shortened: as §2
NIH3T3 [21] = experiment: Effect on Npas4 mRNA level in mouse NIH3T3 cells at 10 nM after 24 hrs by microarray analysis relative to control; format: functional; procedure, shortened: as §4
NIH3T3 [22] = experiment: Effect on Tcfe3 mRNA level in mouse NIH3T3 cells at 1 uM after 24 hrs by microarray analysis relative to control; format: functional; procedure, shortened: as §4
NIH3T3 [23] = experiment: Effect on Epb4.1l2 mRNA level in mouse NIH3T3 cells at 1 uM after 24 hrs by microarray analysis relative to control; format: functional; procedure, shortened: as §4
[24] = Displacement of fluorescein-SLF from FKBP12 L106A mutant-GST fusion protein by fluorescence polarization assay
NIH3T3 [25] = experiment: Stability of FKBP12 V2A/V4A/17V mutant-N terminus of YFP fusion protein expressed in NIH3T3 cells assessed as mean fluorescence intensity at 1 uM after 24 hrs by flow cytometry relative to FKBP12 F36V mutant; format: cell-based; procedure, shortened: as §3
NIH3T3 [26] = experiment: Stability of FKBP12 V4A mutant-N terminus of YFP fusion protein expressed in NIH3T3 cells assessed as mean fluorescence intensity at 1 uM after 24 hrs by flow cytometry relative to FKBP12 F36V mutant; format: cell-based; procedure, shortened: as §3
NIH3T3 [27] = experiment: Effect on Csnkle mRNA level in mouse NIH3T3 cells at 1 uM after 24 hrs by microarray analysis relative to control; format: functional; procedure, shortened: as §4
NIH3T3 [28] = experiment: Effect on MtCrVgp3 mRNA level in mouse NIH3T3 cells at 10 nM after 24 hrs by microarray analysis relative to control; format: functional; conditions: in the assay text read “at 1 uM” for “at 10 nM”; procedure, shortened: as §4
NIH3T3 [29] = experiment: Stability of FKBP12 L50A mutant-N terminus of YFP fusion protein expressed in NIH3T3 cells assessed as mean fluorescence intensity at 1 uM after 24 hrs by flow cytometry; format: cell-based; procedure, shortened: as §3
[30] = Displacement of fluorescein-SLF from FKBP12 V2A mutant-GST fusion protein by fluorescence polarization assay
NIH3T3 [31] = experiment: Stability of FKBP12 V2A/V4A mutant-N terminus of YFP fusion protein expressed in NIH3T3 cells assessed as mean fluorescence intensity at 1 uM after 24 hrs by flow cytometry relative to FKBP12 F36V mutant; format: cell-based; procedure, shortened: as §3
NIH3T3 [32] = experiment: Effect on Ptpn1 mRNA level in mouse NIH3T3 cells at 10 nM after 24 hrs by microarray analysis relative to control; format: functional; procedure, shortened: as §4
NIH3T3 [33] = experiment: Stability of FKBP12 L106A mutant-N terminus of YFP fusion protein expressed in NIH3T3 cells assessed as mean fluorescence intensity at 1 uM after 24 hrs by flow cytometry; format: cell-based; procedure, shortened: as §3

## CC[C@H](C(=O)N1CCCC[C@H]1C(=O)O[C@H](CCc1ccc(OC)c(OC)c1)c1cccc(OCC(=O)NCC(C)(C)N)c1)c1cc(OC)c(OC)c(OC)c1
[1]
  Kd: 0.9 nM
NIH3T3 [2]
  Activity: Active

## CC(=O)N[C@@H](CSC(=O)[C@]1([C@@H](O)C(C)C)NC(=O)[C@H](C)[C@@H]1O)C(=O)O
NIH3T3 [3]
  Activity: Active

## CC[C@H](C(=O)N1CCCC[C@H]1C(=O)O[C@H](CCc1ccc(OC)c(OC)c1)c1cccc(OCCN2CCOCC2)c1)c1cc(OC)c(OC)c(OC)c1
NIH3T3 [4]
  Activity: Active
NIH3T3 [5]
  fold change (FC): -2.2
NIH3T3 [6]
  Activity: Active
NIH3T3 [7]
  Activity: Active
NIH3T3 [8]
  Activity: inactive
NIH3T3 [9]
  Activity: Active
NIH3T3 [10]
  Activity: inactive
[11]
  Kd: 3 nM
NIH3T3 [12]
  Activity: inactive
[13]
  Kd: 2 nM
NIH3T3 [14]
  fold change (FC): -2.3
NIH3T3 [15]
  fold change (FC): -2.1
NIH3T3 [16]
  Stability: Stable
[1]
  Kd: 0.4 nM
NIH3T3 [17]
  Activity: Dose-dependent effect
NIH3T3 [18]
  Activity: inactive
NIH3T3 [19]
  Stability: Stable
[20]
  EC50: 60 nM
NIH3T3 [21]
  fold change (FC): -1.7
NIH3T3 [22]
  fold change (FC): 1.9
NIH3T3 [23]
  fold change (FC): 2.2
[24]
  Kd: 2 nM
NIH3T3 [25]
  Activity: Active
NIH3T3 [26]
  Activity: Active
NIH3T3 [27]
  fold change (FC): 2.7
NIH3T3 [28]
  fold change (FC): -11.3
NIH3T3 [29]
  Stability: Stable
[30]
  Kd: 4 nM
NIH3T3 [31]
  Activity: Active
NIH3T3 [32]
  fold change (FC): -1.7
NIH3T3 [33]
  Stability: Stable

## CC[C@H](C(=O)N1CCCC[C@H]1C(=O)O[C@H](CCc1ccc(OC)c(OC)c1)c1cccc(OCC(=O)O)c1)c1cc(OC)c(OC)c(OC)c1
[1]
  Kd: 0.4 nM
NIH3T3 [2]
  Activity: Active

## CC[C@H](C(=O)N1CCCC[C@H]1C(=O)O[C@H](CCc1ccc(OC)c(OC)c1)c1cccc(OCC(=O)OCCn2ccnn2)c1)c1cc(OC)c(OC)c(OC)c1
[1]
  Kd: 0.7 nM
NIH3T3 [2]
  Activity: Active
